Source: publication PMC2211770 (The Journal of Experimental Medicine, 2004)
Residues, ends and D or L forms follow the SMILES beside them. *: point of attachment. Cbz = O=C(OCc1ccccc1)*; CH2F = FC*

Columns and labels:
[1] = molecular target: Recombinant human caspase-8 (Homo sapiens, UniProt Q14790); experiment: M867 potency against recombinant human caspase-8; type: biochemical
caspase-3 processing = experiment: Caspase-3 Western blotting on thymus extracts of CLP rats dosed with M867; type: in vivo, rat; conditions: all M867 doses
Summary of the method: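 Female Sprague-Dawley rats (250–300 g) had CLP via a 20-gauge through-and-through cecal puncture with a silk wick. Test compound was given as an i.v. femoral catheter bolus (2 ml/kg) then infused at 0–10 mg/kg/h for 24 h (vehicle n = 6; n = 1 per dose). Thymus lysates (40 μg, heat-denatured) were run on 10–20% SDS-PAGE and probed with rabbit anti-caspase-3 (1:2,000) and HRP anti-rabbit, with chemiluminescent detection.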

[2] = molecular target: T1, Recombinant human caspase-7 (Homo sapiens, UniProt P55210); experiment: M867 potency against recombinant human caspase-7; type: biochemical
T1 sequence (P55210 24-198 limits assumed): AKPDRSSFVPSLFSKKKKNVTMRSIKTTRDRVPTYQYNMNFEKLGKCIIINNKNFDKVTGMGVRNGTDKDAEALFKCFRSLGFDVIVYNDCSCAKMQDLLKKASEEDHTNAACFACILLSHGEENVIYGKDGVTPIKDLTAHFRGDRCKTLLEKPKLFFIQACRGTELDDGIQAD
T1 sequence (P55210 207-303 limits assumed): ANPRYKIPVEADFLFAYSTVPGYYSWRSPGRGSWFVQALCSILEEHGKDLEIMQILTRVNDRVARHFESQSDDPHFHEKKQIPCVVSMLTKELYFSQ

[3] = test system: basal apoptotic parameters; experiment: Basal apoptotic parameters in sham-operated animals; type: in vivo, rat; conditions: sham-operated animals (unpublished data)
[4] = test system: DNA fragmentation in thymocytes; experiment: DNA fragmentation; type: in vivo, rat; conditions: for Percentage of subdiploid cells (±SE): thymus 24 h
Summary of the method: (§1)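 CLP then followed: the ligated cecum was pierced through and through with a 20-gauge cannula and a silk thread was left in place for leakage. Shams had the cecum exteriorized only. Rats got 1 c.c. saline s.c., then a 2 ml/kg i.v. bolus of vehicle or test compound and 2 ml/h/kg infusion for 24 h. In the titration, doses were 0–10 mg/kg/h with one rat per dose. Thymus taken 24 h post-surgery.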

[5] = molecular target: T2, Recombinant human caspase-3 (Homo sapiens, UniProt P42574); experiment: M867 potency against recombinant human caspase-3; type: biochemical
T2 sequence (P42574 29-175 limits assumed): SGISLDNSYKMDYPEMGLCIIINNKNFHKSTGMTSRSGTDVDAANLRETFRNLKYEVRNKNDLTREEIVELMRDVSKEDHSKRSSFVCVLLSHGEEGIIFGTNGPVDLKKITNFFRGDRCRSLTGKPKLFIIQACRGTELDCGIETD
T2 sequence (P42574 176-277 limits assumed): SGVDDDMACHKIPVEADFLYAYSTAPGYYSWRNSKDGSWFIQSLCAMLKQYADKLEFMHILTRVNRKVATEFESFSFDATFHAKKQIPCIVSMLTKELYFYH

[6] = molecular target: T3, Recombinant human caspase-10 (Homo sapiens, UniProt Q92851); experiment: M867 potency against recombinant human caspase-10; type: biochemical
T3 sequence (Q92851 220-415 limits assumed): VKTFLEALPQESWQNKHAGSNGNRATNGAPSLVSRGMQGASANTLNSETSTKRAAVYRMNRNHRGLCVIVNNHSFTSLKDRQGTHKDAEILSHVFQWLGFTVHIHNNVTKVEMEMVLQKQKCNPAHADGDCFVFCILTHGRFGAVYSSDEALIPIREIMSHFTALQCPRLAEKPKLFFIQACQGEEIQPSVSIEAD
T3 sequence (Q92851 416-521 limits assumed): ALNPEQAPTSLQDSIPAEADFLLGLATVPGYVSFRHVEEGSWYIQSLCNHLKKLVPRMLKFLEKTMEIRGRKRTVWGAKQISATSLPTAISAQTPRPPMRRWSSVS

[7] = molecular target: T4, Recombinant human caspase-5 (Homo sapiens, UniProt P51878); experiment: M867 potency against recombinant human caspase-5; type: biochemical
T4 sequence (P51878 137-327 limits assumed): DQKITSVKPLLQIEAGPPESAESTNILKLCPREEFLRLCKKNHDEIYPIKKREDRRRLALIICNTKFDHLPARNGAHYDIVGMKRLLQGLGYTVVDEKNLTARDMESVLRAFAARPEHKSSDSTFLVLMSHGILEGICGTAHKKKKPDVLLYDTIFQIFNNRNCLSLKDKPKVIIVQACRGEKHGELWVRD
T4 sequence (P51878 347-434 limits assumed): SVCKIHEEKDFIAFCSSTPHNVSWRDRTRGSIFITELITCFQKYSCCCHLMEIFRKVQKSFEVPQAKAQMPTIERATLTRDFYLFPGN

[8] = molecular target: T5, Recombinant human caspase-6 (Homo sapiens, UniProt P55212); experiment: M867 potency against recombinant human caspase-6; type: biochemical
T5 sequence (P55212 24-179 limits assumed): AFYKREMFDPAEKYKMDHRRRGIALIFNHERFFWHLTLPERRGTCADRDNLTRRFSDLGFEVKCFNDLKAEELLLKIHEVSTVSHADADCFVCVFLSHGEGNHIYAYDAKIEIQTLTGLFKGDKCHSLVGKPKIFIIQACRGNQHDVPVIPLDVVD
T5 sequence (P55212 194-293 limits assumed): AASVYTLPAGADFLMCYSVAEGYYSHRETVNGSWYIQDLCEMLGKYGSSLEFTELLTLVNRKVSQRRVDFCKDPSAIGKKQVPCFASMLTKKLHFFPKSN

[9] = molecular target: T6, Recombinant human caspase-4 (Homo sapiens, UniProt P49662); experiment: M867 potency against recombinant human caspase-4; type: biochemical
T6 sequence (P49662 81-270 limits assumed): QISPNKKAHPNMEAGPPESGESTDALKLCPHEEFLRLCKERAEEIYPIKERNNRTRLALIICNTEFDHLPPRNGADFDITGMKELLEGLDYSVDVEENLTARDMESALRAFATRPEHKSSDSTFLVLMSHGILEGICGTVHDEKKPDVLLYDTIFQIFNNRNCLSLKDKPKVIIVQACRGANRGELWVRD
T6 sequence (P49662 290-377 limits assumed): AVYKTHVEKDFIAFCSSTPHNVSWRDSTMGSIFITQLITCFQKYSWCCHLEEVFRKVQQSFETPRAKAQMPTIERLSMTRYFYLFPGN

[10] = Drug levels in plasma, blood and spleen of rats under continuous i.v. infusion; type: in vivo; conditions: rat, intravenous, 2 mg/kg/h
Summary of the method: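 Test compound was given to rats by continuous i.v. infusion after a 2 ml/kg bolus, delivered at 2 ml/h/kg for 24 h. Dose rates were 2 mg/kg/h for plasma and spleen levels, and 0.5 or 1.5 mg/kg/h for blood levels.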

[11] = test system: DNA fragmentation in cultured primary rat thymocytes; experiment: DNA fragmentation; type: cell-based
Summary of the method: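 Thymocytes were cultured for 24 h at 10 × 10^6 cells/ml in CytoSF4 plus l-glutamine and antibiotics, with test compound at a range of concentrations. Cells fixed 30 min on ice in 70% EtOH and stained in PBS/0.1% Triton X-100/RNase A/25 μg/ml PI. Subdiploid DNA by flow cytometry, 20,000 events, duplicate samples, debris gated out on forward scatter. IC50 by 4-parameter fit.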

[12] = test system: αII-spectrin cleavage in thymocytes; experiment: αII-spectrin cleavage in the thymus of CLP-induced septic rats; type: in vivo, rat; conditions: for Spectrin cleavage OD (±SE): thymus 24 h
Summary of the method: as §1

[13] = molecular target: T7, Recombinant human caspase-2 (Homo sapiens, UniProt P42575); experiment: M867 potency against recombinant human caspase-2; type: biochemical
T7 sequence (P42575 170-325 limits assumed): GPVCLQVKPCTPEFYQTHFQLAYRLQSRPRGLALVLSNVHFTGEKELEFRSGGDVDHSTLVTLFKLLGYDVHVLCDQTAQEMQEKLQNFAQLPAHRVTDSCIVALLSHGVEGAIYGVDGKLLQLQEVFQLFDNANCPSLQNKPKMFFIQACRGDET
T7 sequence (P42575 348-452 limits assumed): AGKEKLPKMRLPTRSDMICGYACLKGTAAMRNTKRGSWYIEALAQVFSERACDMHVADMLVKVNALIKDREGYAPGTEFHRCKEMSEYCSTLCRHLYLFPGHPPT

[14] = molecular target: T8, Recombinant human caspase-1 (Homo sapiens, UniProt P29466); experiment: M867 potency against recombinant human caspase-1; type: biochemical
T8 sequence (P29466 120-297 limits assumed): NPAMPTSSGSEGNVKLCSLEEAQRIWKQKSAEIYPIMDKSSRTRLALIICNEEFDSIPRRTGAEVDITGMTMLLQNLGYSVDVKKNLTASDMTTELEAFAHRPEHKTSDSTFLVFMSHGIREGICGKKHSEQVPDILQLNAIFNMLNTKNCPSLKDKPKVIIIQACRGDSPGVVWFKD
T8 sequence (P29466 317-404 limits assumed): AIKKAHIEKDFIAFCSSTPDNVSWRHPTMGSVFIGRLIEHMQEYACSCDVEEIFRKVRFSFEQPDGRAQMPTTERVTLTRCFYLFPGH

[15] = test system: αII-spectrin cleavage in cultured primary rat thymocytes; experiment: αII-spectrin cleavage in cultured primary rat thymocytes; type: cell-based; conditions: read-out: IC50 spectrin, average of two to four experiments (single for zVAD-fmk and M808)
Summary of the method: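 Rat thymocytes, isolated by tissue grinding in cold PBS/glucose/glutamine/1% FBS and filtered, were kept 24 h at 10 × 10^6 cells/ml in CytoSF4 with l-glutamine and antibiotics over a test compound concentration series. The read-out is the caspase-3-generated p120 αII-spectrin neoepitope. IC50 from a 4-parameter curve fit.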

[16] = crude extrapolation, septic rats (Fig. 4)
[17] = septic rats, continuous i.v. infusion

Chain of Recombinant human caspase-8 (Q14790 217-374 limits assumed): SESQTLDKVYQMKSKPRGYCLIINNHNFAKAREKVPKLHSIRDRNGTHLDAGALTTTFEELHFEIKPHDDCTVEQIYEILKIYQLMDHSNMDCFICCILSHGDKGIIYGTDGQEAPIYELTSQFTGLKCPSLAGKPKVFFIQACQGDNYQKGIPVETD
Chain of Recombinant human caspase-8 (Q14790 385-479 limits assumed): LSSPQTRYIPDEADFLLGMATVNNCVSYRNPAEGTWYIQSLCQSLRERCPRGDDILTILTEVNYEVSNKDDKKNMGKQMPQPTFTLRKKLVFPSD

CCCCCN(C)CC(=O)[C@H](CC(=O)O)NC(=O)[C@H](CC)n1cc(C(C)(C)C)nc(NCc2nonc2C)c1=O [M867, (3S)-3-({(2S)-2-[5-tert-butyl-3-{[(4-methyl-1,2,5-oxadiazol-3-yl)methyl]amino}-2-oxopyrazin-1(2H)-yl]butanoyl}amino)-5-[methyl(pentyl)amino]-4-oxopentanoic acid]
Ki [1]: 4030 nM | caspase-3 processing (caspase-3 processing): processed equally well | Ki [2]: 8.9 nM | effect on basal apoptotic parameters [3]: no effect | reduction of DNA fragmentation in thymocytes ([4]; CLP rats, i.v. infusion over 24 h after CLP, first experiment (Fig. 2 D, n = 10)): 57% | Percentage of subdiploid cells (±SE) ([4]; CLP rats, first experiment (n = 10; vehicle 25.12, sham 1.23)): 11.61 ± 2.95% | Percentage of subdiploid cells (±SE) ([4]; CLP rats, second experiment (n = 4-5; vehicle 33.49, sham 0.37)): 13.25 ± 4.70% | in vivo IC50 DNA fragmentation [4, 16]: 2 mg/kg/h | drug levels needed to inhibit DNA cleavage compared with αII-spectrin cleavage ([4]; experimental peritonitis, rats): fourfold | doses fully inhibiting DNA fragmentation [4, 17]: above 5 mg/kg/h | effect on DNA fragmentation in dose titration ([4]; septic rats, doses up to 10 mg/kg/h): almost abrogated | Ki [5]: 1.4 nM | Ki [6]: 29500 nM | Ki [7]: 805 nM | Ki [8]: 3440 nM | Ki [9]: 495 nM | concentration at 24 h ([10]; plasma): 650 ± 180 nM | concentration at 24 h ([10]; spleen): 370 ± 100 nM | effect on DNA fragmentation ([11]; 0.1 μM, cultured thymocytes): without affecting | reduction of αII-spectrin cleavage in thymocytes ([12]; CLP rats, i.v. infusion over 24 h after CLP, first experiment (Fig. 2 C, n = 10)): 88% | Spectrin cleavage OD (±SE) ([12]; CLP rats, first experiment (n = 10; vehicle 0.97, sham 0.21)): 0.30 ± 0.01 OD | Spectrin cleavage OD (±SE) ([12]; CLP rats, second experiment (n = 4-5; vehicle 0.58, sham 0.12)): 0.18 ± 0.01 OD | in vivo IC50 αII-spectrin cleavage [12, 16]: 0.5 mg/kg/h | inhibition of αII-spectrin cleavage ([12]; septic rats, 2 mg/kg/h): almost complete inhibition | doses achieving abolition of αII-spectrin cleavage [12, 17]: below 2 mg/kg/h | Ki [13]: > 100000 nM | Ki [14]: 107 nM

COC(=O)C[C@H](NC(=O)[C@H](C)NC(=O)[C@@H](NC(=O)OCc1ccccc1)C(C)C)C(=O)CF [zVAD-fmk, zVAD-fluoromethyl ketone, reference compound] (Cbz-Val-Ala-Asp(OMe)-CH2F)
IC50 [15]: 600 nM | IC50 ([11]; read-out: IC50 subdiploid, cultured rat thymocytes, average of two to four experiments (single for zVAD-fmk and M808)): 25000 nM
